Results gathered from unrelated publications.
Each line is one published result; the experiments were not run side by side.
Organism: Micrococcus luteus
Observed: microbial growth

CC1=NN(CNc2ccccn2)C(=O)C1=NNn1c(-c2ccccc2)nc2ccccc2c1=O — MIC (broth dilution; 24 h): 110 µM
C/C=C(\C)c1cc(O)c(C)c(OC(=O)c2c(C)cc(O)c(Cl)c2O)c1 — MIC (broth dilution; ML01): 4 µg/mL
O=C1NC(=S)S/C1=C\c1ccc(-c2ccc(N(c3ccccc3)c3ccccc3)cc2)cc1 — MIC (broth dilution; ATCC10240): 31.1 µg/mL
CN(C)[C@@H]1C(O)=C(C(N)=O)C(=O)[C@@]2(O)C(O)=C3C(=O)c4c(O)cccc4[C@@](C)(O)[C@H]3C[C@@H]12 — MIC: 2 µg/mL
CC1=NN(CNC(=O)c2ccccn2)C(=O)C1=NNn1c(-c2ccccc2)nc2ccccc2c1=O — MIC (broth dilution; 24 h): 52 µM
CC1(C)S[C@@H]2[C@H](NC(=O)[C@H](N)c3ccccc3)C(=O)N2[C@H]1C(=O)O — MIC (broth dilution; ML01): 0.13 µg/mL
O=C1NC(=S)N/C1=C\c1ccc(-c2ccc(N(c3ccccc3)c3ccccc3)cc2)c2ccccc12 — MIC (broth dilution; ATCC10240): > 1000 µg/mL
CC(=O)NCN1N=C(C)C(=NNn2c(-c3ccccc3)nc3ccccc3c2=O)C1=O — MIC (broth dilution; 24 h): 59.9 µM
C/C=C(\C)c1cc(OC(=O)c2c(C)c(Cl)c(O)c(Cl)c2O)c(C)c(O)c1C(=O)O — MIC (broth dilution; ML01): 64 µg/mL
O=C(O)CN1C(=O)/C(=C/c2ccc(-c3ccc(N(c4ccccc4)c4ccccc4)cc3)cc2)SC1=S — MIC (broth dilution; ATCC10240): 0.98 µg/mL
